{"source": "ChEMBL document CHEMBL1671691", "about": "(Antimicrob Agents Chemother, 2010)", "key": {"[1]": {"system": "Influenza A virus", "assay": "Antiviral activity against adamantane-, zanamivir-susceptible oseltamivir-resistant Influenza A virus (A/North Carolina/02/ 2009(H1N1)) harboring M2 S31N mutant infected in MDCK cells assessed as inhibition of viral replication after 3 days by microscopic analysis using crystal violet stain", "type": "functional, organism-based", "procedure,_shortened": "(§1)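 Confluent MDCK-ATCC monolayers infected with virus diluted to give 15–45 plaques/well. Adsorption 1 h at 37°C without drug, then washed. Overlaid with 0.8% agarose in MEM containing drug plus TPCK-trypsin: 3 μg/ml for seasonal viruses, 2 μg/ml for 2009 A(H1N1). Incubated 3 days at 37°C, 5% CO2. Ethanol-fixed, crystal violet-stained, plaques counted. EC50 by curve fit; duplicates on three occasions, mean ± SD.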"}, "[2]": {"system": "Influenza A virus", "assay": "Antiviral activity against adamantane-resistant zanamivir-,oseltamivir-susceptible Influenza A virus (A/Wisconsin/16/2008(H1N1)) harboring neuraminidase H274Y mutant infected in MDCK cells assessed as inhibition of viral replication after 3 days by microscopic analysis using crystal violet stain", "type": "functional, organism-based", "procedure,_shortened": "as §1"}, "[3]": {"system": "Influenza B virus", "assay": "Antiviral activity against oseltamivir-susceptible zanamivir-, adamantane-resistant Influenza B virus B/Memphis/20/1996 harboring neuraminidase R152K mutant infected in MDCK cells assessed as inhibition of viral replication after 3 days by microscopic analysis using crystal violet stain", "type": "functional, cell-based, B/Memphis/20/96"}, "[4]": {"system": "Influenza A virus", "assay": "Antiviral activity against oseltamivir-susceptible zanamivir-, adamantane-resistant Influenza A virus (A/Wuhan/395/1995-like (H3N2)) harboring neuraminidase E119V mutant infected in MDCK cells assessed as inhibition of viral replication after 3 days by microscopic analysis using crystal violet stain", "type": "functional, organism-based"}, "[5]": {"system": "Influenza A virus", "assay": "Antiviral activity against adamantane-resistant zanamivir-,oseltamivir-susceptible Influenza A virus (A/New Hampshire/01/2009(H3N2)) harboring M2 S31N mutant infected in MDCK cells assessed as inhibition of viral replication after 3 days by microscopic analysis using crystal violet stain", "type": "functional, organism-based", "procedure,_shortened": "as §1"}, "[6]": {"system": "Influenza A virus", "assay": "Antiviral activity against adamantane-, zanamivir-susceptible oseltamivir-resistant Influenza A virus (A/Florida/21/2008(H1N1)) harboring neuraminidase H274Y mutant infected in MDCK cells assessed as inhibition of viral replication after 3 days by microscopic analysis using crystal violet stain", "type": "functional, organism-based", "procedure,_shortened": "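MDCK-ATCC confluent monolayers infected with pretitrated virus (15–45 plaques per well), 1 h adsorption at 37°C, 5% CO2, without drug. Inoculum removed, PBS wash, then 0.8% agarose overlay in MEM with drug and 3 μg/ml TPCK-trypsin. 3 days at 37°C, ethanol fixation, crystal violet stain, plaques counted. EC50 by curve fit, mean of three experiments in duplicate ± SD.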"}}}
{"smiles": "NC(=O)c1nc(F)cnc1O", "note": "[FAVIPIRAVIR]", "values": [{"measurement": "EC50", "setting": "[1]", "value": 5.03, "unit": "µM"}, {"measurement": "EC50", "setting": "[2]", "value": 2.87, "unit": "µM"}, {"measurement": "EC50", "setting": "[3]", "value": 0.57, "unit": "µM"}, {"measurement": "EC50", "setting": "[4]", "value": 5.41, "unit": "µM"}, {"measurement": "EC50", "setting": "[5]", "value": 4.08, "unit": "µM"}, {"measurement": "EC50", "setting": "[6]", "value": 1.59, "unit": "µM"}]}
